The values that follow come from ChEMBL document CHEMBL1932980, “Structure-activity relationships of 2-amino-3-aroyl-4-[(4-arylpiperazin-1-yl)methyl]thiophenes. Part 2: Probing the influence of diverse substituents at the phenyl of the arylpiperazine moiety on allosteric enhancer activity at the A₁ adenosine receptor” (Bioorg Med Chem, 2012).

The structures appear in SMILES notation.

For assay [1], the target named is T1, Adenosine receptor A1 (Homo sapiens) (UniProt P30542).
T1 sequence (whole entry): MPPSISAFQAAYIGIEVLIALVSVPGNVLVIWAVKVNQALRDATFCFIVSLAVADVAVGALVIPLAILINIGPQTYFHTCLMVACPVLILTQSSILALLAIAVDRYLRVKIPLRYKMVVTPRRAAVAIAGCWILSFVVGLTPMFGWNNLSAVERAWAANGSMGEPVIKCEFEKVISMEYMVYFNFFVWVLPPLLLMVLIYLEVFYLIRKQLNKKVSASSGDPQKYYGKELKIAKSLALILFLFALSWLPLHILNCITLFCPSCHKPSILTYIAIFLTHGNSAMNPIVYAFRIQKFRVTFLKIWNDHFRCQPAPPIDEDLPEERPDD
Put plainly: Allosteric enhancer activity at recombinant human A1 adenosine receptor expressed in CHO cells assessed as change in forskolin-induced cAMP production at 0.01 uM after 6 mins by radioimmunoassay. The class given is functional, cell-based. In a few lines: (§1)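 hA1CHO cells (about 8000 fmol/mg protein) thawed from low-passage stocks, grown in Ham's F-12 with 10% FBS and G-418, then plated 48 h. Test compound at 0.01, 0.1, 1 or 10 µM with CPA (0.05–0.1 nM) for 6 min at 36 °C. Stopped with HCl (final 50 mM). cAMP in acidified extracts measured by radioimmunoassay. Reference enhancer run in each experiment. Four experiments per concentration.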

The target in assay [2] is T1, Adenosine receptor A1 (Homo sapiens). The experiment in a line: Allosteric enhancer activity at recombinant human A1 adenosine receptor expressed in CHO cells assessed as change in forskolin-induced cAMP production at 0.1 uM after 6 mins by radioimmunoassay. It counts as functional, cell-based. In a few lines:
as §1

Assay [3] shares this target. Put plainly: Allosteric enhancer activity at recombinant human A1 adenosine receptor expressed in CHO cells assessed as change in forskolin-induced cAMP production at 1 uM after 6 mins by radioimmunoassay. It counts as functional, cell-based. In a few lines:
as §1

Assay [4] shares this target. The experiment in a line: Allosteric enhancer activity at recombinant human A1 adenosine receptor expressed in CHO cells assessed as change in forskolin-induced cAMP production at 10 uM after 6 mins by radioimmunoassay. It counts as functional, cell-based. In a few lines:
as §1

Assay [5] has the same target. Put plainly: Displacement of [3H]DPCPX from recombinant human A1 adenosine receptor expressed in CHO cells at 10 uM after 120 mins by scintillation counting. It counts as cell-based. In a few lines:
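Membranes from hA1CHO cells incubated with 1 nM [3H]DPCPX in 50 mM Tris–HCl pH 7.4 at 25 °C for 120 min. Compound added from a 100-fold DMSO stock, so 1% DMSO final, also present in controls. Bound ligand separated on GF/B filters and counted by scintillation. Result given as % of control specific binding.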

For assay [6], the target named is Adenosine receptor A2a (Homo sapiens) (UniProt P29274). Put plainly: Displacement of [3H]ZM241385 from recombinant human A2A adenosine receptor expressed in CHO cells at 10 uM after 60 mins by scintillation counting. The class given is cell-based. An outline of the steps: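 Membranes from hA2ACHO cells incubated with 1 nM [3H]ZM 241385 in 50 mM Tris–HCl, 10 mM MgCl2, pH 7.4 at 4 °C for 60 min. Compound added from a 100-fold DMSO stock, 1% DMSO final, also in controls. Separated by GF/B filtration and counted by scintillation. Result given as % of control specific binding.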

Assay [7] has as its target T2, Adenosine receptor A3 (Homo sapiens) (UniProt P0DMS8).
T2 sequence (whole entry): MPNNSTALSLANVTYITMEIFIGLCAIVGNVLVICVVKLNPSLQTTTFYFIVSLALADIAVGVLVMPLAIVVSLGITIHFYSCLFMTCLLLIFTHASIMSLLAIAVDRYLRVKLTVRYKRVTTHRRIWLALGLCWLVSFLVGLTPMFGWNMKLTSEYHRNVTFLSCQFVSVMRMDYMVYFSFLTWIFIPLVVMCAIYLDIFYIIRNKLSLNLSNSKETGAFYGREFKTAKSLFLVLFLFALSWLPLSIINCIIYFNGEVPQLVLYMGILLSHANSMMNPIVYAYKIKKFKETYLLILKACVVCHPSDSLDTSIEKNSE
The experiment in a line: Displacement of [3H]MRE3008F20 from recombinant human A3 adenosine receptor expressed in CHO cells at 10 uM after 120 mins by scintillation counting. It counts as cell-based. In a few lines:
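Membranes from hA3CHO cells incubated with 2 nM [3H]MRE 3008F20 in 50 mM Tris–HCl, 10 mM MgCl2, 1 mM EDTA, pH 7.4 at 4 °C for 120 min. Compound added from a 100-fold DMSO stock, 1% DMSO final, also in controls. Separated by GF/B filtration and counted by scintillation. Result given as % of control specific binding.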

Assay [8] deals with T1, Adenosine receptor A1 (Homo sapiens). The experiment in a line: Binding affinity to recombinant human A1 adenosine receptor allosteric site expressed in CHO cells assessed as [3H]CCPA Bmax shift at 10 uM after 90 mins relative to control. It counts as cell-based. An outline of the steps:
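Saturation binding of [3H]CCPA (0.05–20 nM) to hA1CHO membranes. Membranes pretreated with adenosine deaminase 3 UI/mL for 30 min at 37 °C. Run in triplicate, 90 min at 25 °C, in 50 mM Tris–HCl pH 7.4, with or without test compound at final 10 µM. Nonspecific binding taken with 1 µM R-PIA. Bmax fitted by LIGAND. Shift is the fold of Bmax increase over control.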

Assay [9] has the same target. The experiment in a line: Binding affinity to recombinant human A1 adenosine receptor allosteric site expressed in CHO cells assessed as [3H]DPCPX Bmax shift at 10 uM after 90 mins relative to control. It counts as cell-based. An outline of the steps: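 Saturation binding of [3H]DPCPX (0.05–20 nM) to hA1CHO membranes, run in triplicate, 90 min at 25 °C, in 50 mM Tris–HCl pH 7.4, with or without test compound at final 10 µM. Nonspecific binding taken with 1 µM DPCPX. KD and Bmax fitted by LIGAND. Shift is the fold of Bmax increase over control.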

Assay [10] shares this target. Put plainly: Binding affinity to recombinant human A1 adenosine receptor allosteric site expressed in CHO cells assessed as potentiation of CCPA-induced [3H]DPCPX displacement at 10 uM after 90 mins relative to control. It counts as cell-based. An outline of the steps: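 Competition of CCPA (0.01 nM–1 µM) against 1 nM [3H]DPCPX on hA1CHO membranes, run in triplicate, 90 min at 25 °C, in 50 mM Tris–HCl pH 7.4, with or without test compound at 10 µM. Nonspecific binding taken with 1 µM DPCPX. Ki by Cheng–Prusoff. Shift = Ki(CCPA)/Ki(CCPA + 10 µM compound).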

Sequence of Adenosine receptor A2a (Homo sapiens) (P29274 whole entry): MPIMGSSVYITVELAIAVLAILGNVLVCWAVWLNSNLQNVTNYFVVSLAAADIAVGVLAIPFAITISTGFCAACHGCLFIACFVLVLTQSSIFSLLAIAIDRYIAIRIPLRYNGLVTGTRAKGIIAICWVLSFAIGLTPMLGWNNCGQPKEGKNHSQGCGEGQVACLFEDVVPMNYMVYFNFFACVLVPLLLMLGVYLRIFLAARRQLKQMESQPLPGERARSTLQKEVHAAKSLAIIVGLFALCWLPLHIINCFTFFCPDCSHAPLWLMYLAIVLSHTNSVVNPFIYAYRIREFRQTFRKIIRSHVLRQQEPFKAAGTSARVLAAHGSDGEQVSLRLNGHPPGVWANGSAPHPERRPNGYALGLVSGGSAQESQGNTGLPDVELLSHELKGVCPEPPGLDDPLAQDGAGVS

For the compound `COc1ccc(N2CCN(Cc3csc(N)c3C(=O)c3ccc(Cl)cc3)CC2)cc1`, the Activity in assay [1] is -1.2%; in assay [2], 0%; in assay [3] it was -15%; in assay [4] it was -52%. For the same compound, the inhibition in assay [5], in assay [6] and in assay [7] was 0% throughout. Moreover, the fold change (FC) in assay [8] is 3.3; in [9] it was 0.9; in assay [10], 2.8.
As to `Nc1scc(CN2CCN(c3ccc(F)cc3Cl)CC2)c1C(=O)c1ccc(Cl)cc1`, the Activity in [1] was 6.1%; in [2], -6.2%; in assay [3], -39%; in [4], -70%. The inhibition in assay [5], in [6] and in assay [7] was 0% throughout. Besides, the fold change (FC) in assay [8] was 5.2; in assay [9] it was 1.1; in assay [10] it was 4.2.
In the case of `Nc1scc(CN2CCN(c3ccc(Cl)c(C(F)(F)F)c3)CC2)c1C(=O)c1ccc(Cl)cc1`, the Activity in [1] is -2.5%; in assay [2], -12%; in [3], -47%; in assay [4], -60%. Moreover, the inhibition in [5] was determined as 0%; in [6], 0%; in assay [7], 3%. In addition, the values for the fold change (FC) in [8], in assay [9] and in [10] were 5.7, 1 and 4.5, respectively.
For `Nc1scc(CN2CCN(c3ccc(OC(F)(F)F)cc3)CC2)c1C(=O)c1ccc(Cl)cc1`, the Activity in assay [1] is 0%; in assay [2], -13%; in [3], -51%; in assay [4], -74%. The inhibition in assay [5] is 0%; in [6] it was 0%; in assay [7] it was 1%. Besides, the fold change (FC) in assay [8] was found to be 6.8; in [9] it was 1.1; in assay [10] it was 5.3.
For `Nc1scc(CN2CCN(c3ccc(Cl)c(Cl)c3)CC2)c1C(=O)c1ccc(Cl)cc1`, the Activity in assay [1] was -1.2%; in assay [2] it was -13%; in assay [3], -60%; in assay [4] it was -62%. The values for the inhibition in assay [5], in [6] and in assay [7] were 1%, 0% and 3%, respectively. The fold change (FC) in assay [8] came out at 4.6; in [9], 1; in assay [10], 3.8.
Consider `Nc1scc(CN2CCN(c3cc(Cl)cc(Cl)c3)CC2)c1C(=O)c1ccc(Cl)cc1`, for which the Activity in [1] is -1%; in [2], -22%; in assay [3] it was -69%; in [4] it was -74%. Moreover, the inhibition in assay [5] turned out to be 1%; in assay [6], 0%; in assay [7], 1%. Also, the values for the fold change (FC) in [8], in [9] and in [10] were 5.8, 1 and 4.5, respectively.
For the compound `Nc1scc(CN2CCN(CC(=O)c3ccc(Cl)cc3)CC2)c1C(=O)c1ccc(Cl)cc1`, the Activity in [1] is -5%; in assay [2] it was 1%; in [3], -25%; in assay [4], -62%. Further, the inhibition in assay [5] came to 0%; in [6] it was 1%; in [7], 0%. For the same compound, the fold change (FC) in assay [8] came out at 1.4; in assay [9], 0.9; in assay [10], 1.4.
For the compound `Nc1scc(CN2CCN(c3cccc(Cl)c3Cl)CC2)c1C(=O)c1ccc(Cl)cc1`, the Activity in assay [1] was 1%; in assay [2] it was 3.2%; in assay [3], -57%; in assay [4] it was -77%. Besides, the inhibition turned out to be 2% in assay [5], 1% in [6] and 0% in assay [7]. Besides, the fold change (FC) in assay [8] is 4.2; in assay [9], 1; in assay [10], 3.5.
For `Nc1scc(CN2CCN(c3ccccc3F)CC2)c1C(=O)c1ccc(Cl)cc1`, the Activity is 2.1% in assay [1], -1% in [2], -9.2% in assay [3] and -15% in assay [4]. The values for the inhibition in assay [5], in assay [6] and in assay [7] were 4%, 0% and 0%, respectively. Besides, the values for the fold change (FC) in assay [8], in [9] and in assay [10] were 1.1, 1 and 1.4, respectively.
Consider `Nc1scc(CN2CCN(c3ccccc3C(F)(F)F)CC2)c1C(=O)c1ccc(Cl)cc1`, for which the Activity in assay [1] is 0%; in [2], -7.5%; in assay [3] it was -39%; in [4] it was -60%. For the same compound, the inhibition in assay [5], in assay [6] and in assay [7] was 0% in each case. Besides, the fold change (FC) worked out at 4.4 in [8], 1 in [9] and 3.6 in assay [10].
Regarding `Nc1scc(CN2CCN(c3cccc4ccccc34)CC2)c1C(=O)c1ccc(Cl)cc1`, the Activity is 8.7% in assay [1], 0% in [2], 2.9% in [3] and -21% in assay [4]. For the same compound, the inhibition in assay [5] is 1%; in assay [6], 0%; in [7], 0%. Moreover, the fold change (FC) in assay [8] is 1.1; in assay [9], 0.9; in [10], 1.3.
Consider `Cc1sc(N)c(C(=O)c2cccc(C(F)(F)F)c2)c1C`, for which the Activity in assay [1] is -8%; in assay [2], -3.4%; in [3], -31%; in [4] it was -57%. Further, the inhibition in assay [5] and in assay [6] was 0% throughout. Further, the fold change (FC) in assay [8] came to 1.3; in assay [9], 1; in assay [10], 1.7.
